Reference: publication PMC4439361 (Current drug discovery technologies, 2015)
Converted amounts (≈) assume the structure as drawn. Where two headings read alike, the source gives them in different places.

Experiments:
P. aeruginosa PheRS = P. aeruginosa PheRS (Pseudomonas aeruginosa, UniProt Q9I0A3); assay: tRNA aminoacylation assay in SPA format, P. aeruginosa PheRS; assay type: biochemical
S. pneumoniae PheRS = S. pneumoniae PheRS (Streptococcus pneumoniae serotype 2, UniProt Q04LU1); assay: tRNA aminoacylation assay in SPA format, S. pneumoniae PheRS; assay type: biochemical
Chain of S. pneumoniae PheRS (Q04LU1 whole entry): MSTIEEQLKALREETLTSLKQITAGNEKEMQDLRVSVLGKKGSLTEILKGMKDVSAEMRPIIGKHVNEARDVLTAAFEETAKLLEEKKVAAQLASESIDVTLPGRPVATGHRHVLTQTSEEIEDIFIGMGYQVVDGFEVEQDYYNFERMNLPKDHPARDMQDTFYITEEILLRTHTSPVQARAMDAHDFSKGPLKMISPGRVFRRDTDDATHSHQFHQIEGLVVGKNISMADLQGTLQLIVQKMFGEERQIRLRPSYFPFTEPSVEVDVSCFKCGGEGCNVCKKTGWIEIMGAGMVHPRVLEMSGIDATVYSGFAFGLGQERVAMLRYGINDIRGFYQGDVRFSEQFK

[1] = test system: cytoplasmic protein synthesis in wheat germ extracts; assay: Wheat germ extract poly-Phe cytoplasmic protein synthesis assay; assay type: biochemical; conditions: poly-U mRNA, compound to 132 μM
Method in brief: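 Cytoplasmic poly-Phe synthesis in wheat germ extract programmed with poly-U mRNA, yeast tRNAPhe and [3H]phenylalanine. Levels of mRNA, tRNA, label and Mg++ were optimized for poly-Phe synthesis. Cycloheximide served as reference protein-synthesis inhibitor.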

[2] = target: T1, human mitochondrial PheRS (hmPheRS) (Homo sapiens, UniProt O95363); assay: Human mitochondrial PheRS aminoacylation assay; assay type: biochemical; conditions: 132 μM compound; 0.2 μM hmPheRS; average of three assays
T1 sequence (O95363 1-451): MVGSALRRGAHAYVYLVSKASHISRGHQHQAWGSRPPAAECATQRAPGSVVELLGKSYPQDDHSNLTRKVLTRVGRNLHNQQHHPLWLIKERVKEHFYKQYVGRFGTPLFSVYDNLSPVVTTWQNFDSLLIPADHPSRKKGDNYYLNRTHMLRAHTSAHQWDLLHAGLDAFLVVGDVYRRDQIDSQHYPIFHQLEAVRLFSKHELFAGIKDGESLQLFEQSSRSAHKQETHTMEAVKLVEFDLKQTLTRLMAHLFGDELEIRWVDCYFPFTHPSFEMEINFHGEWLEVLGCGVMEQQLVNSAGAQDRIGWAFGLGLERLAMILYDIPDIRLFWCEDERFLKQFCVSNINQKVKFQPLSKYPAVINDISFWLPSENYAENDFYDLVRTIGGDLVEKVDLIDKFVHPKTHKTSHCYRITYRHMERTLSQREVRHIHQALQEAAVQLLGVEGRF

E. coli (ATCC 25922) = assay: Broth microdilution MIC; assay type: cell-based; conditions: Escherichia coli, ATCC25922
E. coli tolC = assay: Broth microdilution MIC; assay type: cell-based; conditions: Escherichia coli
E. faecalis (ATCC 29212) = assay: Broth microdilution MIC; assay type: cell-based; conditions: Enterococcus faecalis, ATCC29212
[3] = test system: H. influenzae (ATCC 49766); assay: Broth microdilution MIC; assay type: cell-based; conditions: Haemophilus influenzae, ATCC49766
[4] = test system: M. catarrhalis (ATCC 25238); assay: Broth microdilution MIC; assay type: cell-based; conditions: Moraxella catarrhalis, ATCC25238
[5] = test system: P. aeruginosa (ATCC 47085); assay: Broth microdilution MIC; assay type: cell-based; conditions: Pseudomonas aeruginosa, ATCC47085
[6] = test system: P. aeruginosa PAO200 (efflux mutant); assay: Broth microdilution MIC; assay type: cell-based; conditions: Pseudomonas aeruginosa
[7] = test system: P. aeruginosa (hypersensitive); assay: Broth microdilution MIC; assay type: cell-based; conditions: Pseudomonas aeruginosa, ATCC35151
S. aureus (ATCC 29213) = assay: Broth microdilution MIC; assay type: cell-based; conditions: Staphylococcus aureus, ATCC29213
[8] = test system: S. pneumoniae (ATCC 49619); assay: Broth microdilution MIC; assay type: cell-based; conditions: Streptococcus pneumoniae, ATCC49619
[9] = test system: cytoplasmic protein synthesis in wheat germ extracts; conditions: wheat germ extract; at 30 μM; cited from earlier work
[10] = IC50s at five Phe concentrations 25 to 300 μM, ATP fixed at 2.5 mM
[11] = IC50s at six ATP concentrations 25 to 1000 μM, Phe fixed at 100 μM

Chain of P. aeruginosa PheRS (Q9I0A4 whole entry): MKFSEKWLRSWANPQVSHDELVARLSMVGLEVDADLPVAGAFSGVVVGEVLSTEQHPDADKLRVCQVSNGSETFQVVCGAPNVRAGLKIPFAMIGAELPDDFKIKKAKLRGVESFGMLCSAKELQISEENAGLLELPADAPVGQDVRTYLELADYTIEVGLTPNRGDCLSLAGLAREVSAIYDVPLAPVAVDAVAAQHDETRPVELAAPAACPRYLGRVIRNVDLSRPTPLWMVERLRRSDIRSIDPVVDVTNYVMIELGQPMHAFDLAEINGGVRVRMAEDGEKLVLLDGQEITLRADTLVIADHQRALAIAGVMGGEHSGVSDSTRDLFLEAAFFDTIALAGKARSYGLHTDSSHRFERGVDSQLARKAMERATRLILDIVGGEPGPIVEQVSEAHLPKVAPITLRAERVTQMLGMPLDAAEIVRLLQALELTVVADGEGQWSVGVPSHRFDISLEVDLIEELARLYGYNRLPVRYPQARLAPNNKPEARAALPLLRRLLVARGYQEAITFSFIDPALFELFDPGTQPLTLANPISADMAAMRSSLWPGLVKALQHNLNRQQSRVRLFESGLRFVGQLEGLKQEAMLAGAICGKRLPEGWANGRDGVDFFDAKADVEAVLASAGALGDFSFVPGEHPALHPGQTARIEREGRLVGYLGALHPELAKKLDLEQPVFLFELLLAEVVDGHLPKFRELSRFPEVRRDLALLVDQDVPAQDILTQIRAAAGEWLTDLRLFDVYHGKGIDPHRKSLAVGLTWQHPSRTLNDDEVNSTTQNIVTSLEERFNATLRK
Chain of P. aeruginosa PheRS (Q9I0A3 whole entry): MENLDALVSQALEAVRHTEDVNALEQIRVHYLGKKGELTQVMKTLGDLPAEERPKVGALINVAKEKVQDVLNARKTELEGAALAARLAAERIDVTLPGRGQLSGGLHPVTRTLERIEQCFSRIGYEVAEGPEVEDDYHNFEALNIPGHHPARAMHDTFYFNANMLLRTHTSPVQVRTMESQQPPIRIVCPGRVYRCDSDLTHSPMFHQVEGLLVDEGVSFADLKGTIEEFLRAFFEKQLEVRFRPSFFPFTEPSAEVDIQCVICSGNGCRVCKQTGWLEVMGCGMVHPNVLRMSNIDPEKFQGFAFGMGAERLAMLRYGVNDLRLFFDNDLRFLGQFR

Compound: Cc1cc2c(C(C)C)c(O)c(O)c(C=O)c2c(O)c1-c1c(C)cc2c(C(C)C)c(O)c(O)c(C=O)c2c1O [BPP_03B04, gossypol]
- IC50 (P. aeruginosa PheRS): 2300 nM
- Ki (P. aeruginosa PheRS): 830 nM
- mode of action relative to Phe (P. aeruginosa PheRS; [10]): competitive
- mode of action relative to ATP (P. aeruginosa PheRS; [11]): uncompetitive
- IC50 (S. pneumoniae PheRS): 4900 nM
- Ki (S. pneumoniae PheRS): 980 nM
- mode of action relative to Phe (S. pneumoniae PheRS; [10]): competitive
- mode of action relative to ATP (S. pneumoniae PheRS; [11]): uncompetitive
- inhibition of protein synthesis [1]: no inhibition
- decrease of hmPheRS activity [2]: approximately 80%
- MIC (E. coli (ATCC 25922)): 128 µg/mL (≈ 247 µM)
- MIC (E. coli tolC): 128 µg/mL (≈ 247 µM)
- MIC (E. faecalis (ATCC 29212)): 32 µg/mL (≈ 61.7 µM)
- MIC [3]: 16 µg/mL (≈ 30.9 µM)
- MIC [4]: 32 µg/mL (≈ 61.7 µM)
- MIC [5]: 16 µg/mL (≈ 30.9 µM)
- MIC [6]: 16 µg/mL (≈ 30.9 µM)
- MIC [7]: 16 µg/mL (≈ 30.9 µM)
- MIC (S. aureus (ATCC 29213)): 16 µg/mL (≈ 30.9 µM)
- MIC [8]: 32 µg/mL (≈ 61.7 µM)

Compound: C[C@@H]1C[C@@H]([C@H](O)CC2CC(=O)NC(=O)C2)C(=O)[C@@H](C)C1 [cycloheximide]
- inhibition of protein synthesis [9]: inhibited
